Data as given in ChEMBL document CHEMBL1149345, “Pyrrolo[1,2-b][1,2,5]benzothiadiazepines (PBTDs): A new class of agents with high apoptotic activity in chronic myelogenous leukemia K562 cells and in cells from patients at onset and who were imatinib-resistant” (2006).
The source made the active and inactive calls. The calls are words filed in the database; no cut-off is given here.

Legend:
K562 [1] = assay: Apoptotic activity against human K562 cell line at 10 uM after 8 hrs; assay type: functional
Method in brief: (§1)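 K562 cells exposed at 10 µM for 8, 16, 24 and 48 h, run alongside imatinib reference and untreated control cells. Result is % apoptosis as mean ± SD of triplicate experiments. Morphology (chromatin condensation, micronuclei, vacuolization) checked by electron microscopy.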

K562 [2] = assay: Apoptotic activity against human K562 cell line at 10 uM after 48 hrs; assay type: functional; method in brief: as §1
K562 [3] = assay: Apoptotic activity against human K562 cell line at 10 uM after 24 hrs; assay type: functional; method in brief: as §1
K562 [4] = assay: Apoptotic activity against human K562 cell line at 10 uM after 16 hrs; assay type: functional; method in brief: as §1
Homo sapiens [5] = species: Homo sapiens; assay: Apoptotic activity against peripheral blood cells of imatinib-resistant CML affected human (38-70 yrs) at blast crisis phase at 10 uM after 48 hrs; assay type: functional
Method in brief: (§2)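 Peripheral blood cells taken from 2 CML patients in blast crisis that evolved under imatinib treatment. Cells cultured in vitro and exposed at 10 µM for 24 and 48 h. Apoptosis scored as % by DNA fragmentation assay.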

K562 [6] = assay: Decrease in procaspase 8 expression in human K562 cells by Western blot; assay type: functional, cell-based
Method in brief: (§3)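 Lysates of treated K562 cells taken after 24 h. Procaspase-8 and procaspase-9 immunoreactive bands assessed by Western blot.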

Homo sapiens [7] = species: Homo sapiens; assay: Apoptotic activity against peripheral blood cells of imatinib-resistant CML affected human (38-70 yrs) at blast crisis phase at 10 uM after 24 hrs; assay type: functional; method in brief: as §2
Homo sapiens [8] = species: Homo sapiens; assay: Apoptotic activity against peripheral blood cells of CML affected human (27-83 yrs) at onset phase at 10 uM after 24 hrs; assay type: functional
Method in brief: (§4)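 Bone marrow or peripheral blood cells harvested from 12 consecutive CML patients at onset. Cells cultured in vitro and treated at 10 µM for 24 and 48 h. Read-out by DNA fragmentation assay as % apoptosis.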

K562 [9] = assay: BCR-ABL inactivation-independent inhibition of […]-induced apoptosis in human K562 cell at 10 uM by Western blot; assay type: functional, cell-based
Homo sapiens [10] = species: Homo sapiens; assay: Apoptotic activity against peripheral blood cells of CML affected human (27-83 yrs) at onset phase at 10 uM after 48 hrs; assay type: functional; method in brief: as §4
K562 [11] = assay: Decrease in procaspase 9 expression in human K562 cells by Western blot; assay type: functional, cell-based; method in brief: as §3

SMILES | Activity (K562 [1]) [%] | Activity (K562 [2]) [%] | Activity (K562 [3]) [%] | Activity (K562 [4]) [%] | Activity (Homo sapiens [5]) [%] | Activity (K562 [6]) | Activity (Homo sapiens [7]) [%] | Activity (Homo sapiens [8]) [%] | Activity (K562 [9]) | Activity (Homo sapiens [10]) [%] | Activity (K562 [11])
CCOC(=O)[C@H]1c2cccn2S(=O)(=O)c2ccccc2N1C(=O)c1ccc(C)cc1 | 33.1 | 81.8 | 67.6 | 57.8 | – | – | – | – | – | – | –
CCOC(=O)[C@H]1Nc2ccccc2S(=O)(=O)n2cccc21 | 26.6 | 86.2 | 69 | 53.8 | – | – | – | – | – | – | –
CCOC(=O)[C@@H]1c2cccn2S(=O)(=O)c2ccccc2N1C(=O)c1ccc(C)cc1 | 38 | 86.2 | 71.6 | 63 | – | – | – | – | – | – | –
CCOC(=O)[C@@H]1Nc2ccccc2S(=O)(=O)n2cccc21 | 20.5 | 80.3 | 63.2 | 48.4 | – | – | – | – | – | – | –
CCOC(=O)C1c2cccn2S(=O)(=O)c2ccccc2N1C(=O)c1ccccc1 (racemic) | 45 | 89.6 | 80 | 66.6 | – | – | – | – | – | – | –
CCOC(=O)C1c2cccn2S(=O)(=O)c2ccccc2N1C(=O)c1ccc(Cl)cc1 (racemic) | 44.3 | 91.7 | 79.7 | 67 | – | – | – | – | – | – | –
O=S1(=O)c2ccccc2NC(CO)c2cccn21 (racemic) | 5.3 | 23 | 19.6 | 19.3 | – | – | – | – | – | – | –
CCOC(=O)CC1c2cccn2S(=O)(=O)c2ccccc2N1C(=O)c1ccc(C)cc1 (racemic) | 45 | 87.6 | 74.3 | 67.6 | – | – | – | – | – | – | –
O=C(O)CC1Nc2ccccc2S(=O)(=O)n2cccc21 (racemic) | 4.5 | 6.1 | 6.4 | 5.5 | – | – | – | – | – | – | –
CCOC(=O)CC1c2cccn2S(=O)(=O)c2ccccc2N1C(=O)c1ccc(F)cc1 (racemic) | 44.6 | 90.7 | 79 | 66.3 | – | – | – | – | – | – | –
CCOC(=O)CC1c2cccn2S(=O)(=O)c2ccccc2N1C(=O)c1cccc2ccccc12 (racemic) | 47 | 92.6 | 80 | 69 | – | – | – | – | – | – | –
CCOC(=O)CC1c2cccn2S(=O)(=O)c2ccccc2N1C(=O)c1ccc(Cl)cc1 (racemic) | 43 | 90 | 78 | 65.5 | – | – | – | – | – | – | –
CCOC(=O)CC1c2cccn2S(=O)(=O)c2ccccc2N1C(=O)c1ccccc1 (racemic) | 45.3 | 92.3 | 79.5 | 68 | – | – | – | – | – | – | –
O=C(O)C1Nc2ccccc2S(=O)(=O)n2cccc21 (racemic) | 4.8 | 6.2 | 6.8 | 5.7 | – | – | – | – | – | – | –
CCOC(=O)CC1Nc2ccccc2S(=O)(=O)n2cccc21 (racemic) | 29.3 | 88.3 | 72 | 53 | – | – | – | – | – | – | –
CCOC(=O)C1c2cccn2S(=O)(=O)c2ccccc2N1C(=O)c1ccc(C)cc1 (racemic) | 45.6 | 91.7 | 79.6 | 67.6 | 78 | inactive | 55 | 55 | Active | 78 | –
CCOC(=O)C1c2cccn2S(=O)(=O)c2ccccc2N1C(=O)c1ccc(F)cc1 (racemic) | 45.3 | 92 | 81 | 67.6 | – | – | – | – | – | – | –
CCOC(=O)C1c2cccn2S(=O)(=O)c2ccccc2N1C(=O)c1cccc2ccccc12 (racemic) | 43.7 | 87.6 | 77 | 66 | – | – | – | – | – | – | –
CCOC(=O)C1Nc2ccccc2S(=O)(=O)n2cccc21 (racemic) | 34 | 89.7 | 76.3 | 61.3 | 60 | Active | 40 | 50 | Active | 70 | inactive
Cc1ccc(NC(=O)c2ccc(CN3CCN(C)CC3)cc2)cc1Nc1nccc(-c2cccnc2)n1 [IMATINIB] | 66.7 | 71.2 | 71 | 70 | – | – | – | – | – | – | –
